Source: ChEMBL document CHEMBL4316593 (Eur J Med Chem, 2019)
The source made the active and inactive calls. No cut-off for these calls is given here.

Experiments:
[1] = Inhibition of RTK/PI3K/AKT/mTOR signaling in human U87 cells assessed as down regulation of TOMM34 gene expression at cytotoxic IC50 measured after 48 hrs relative to control; format: cell-based; details: U-87MG ATCC
Summary of the method: (§1)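 Cells were exposed for 48hrs at 37°C in humidified 5% CO₂ to the compound at its previously determined IC₅₀, with Cisplatin at its IC₅₀ and an untreated negative control alongside. Each condition was run in triplicate. RNA was isolated from all samples by the same protocol. Genes were called differentially expressed by DESeq2 at q-value < 0.05 and fold change > 1.5.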

[2] = Inhibition of RTK/PI3K/AKT/mTOR signaling in human U87 cells assessed as down regulation of CDK5RAP2 gene expression at cytotoxic IC50 measured after 48 hrs relative to control; format: cell-based; details: U-87MG ATCC
Summary of the method: (§2)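 U87 cells grown in MEM with 10% FBS at 37°C, 5% CO2. Cells exposed to IC50 of test compound for 48 hrs, alongside untreated and cisplatin controls, each condition in triplicate. RNA isolated and profiled; differential expression called with DESeq2 (q-value < 0.05, fold change > 1.5), fold change versus untreated.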

U-87 MG [3] = assay: Induction of DNA damage in human U87 cells assessed as change in TAOK3 gene expression at cytotoxic IC50 measured after 48 hrs […] relative to control; format: functional, U-87MG ATCC; summary of the method: as §2
U-87 MG [4] = assay: Induction of apoptosis in human U87 cells assessed as change in ACTG1 gene expression at cytotoxic IC50 measured after 48 hrs […] relative to control; format: functional, U-87MG ATCC; summary of the method: as §2
U-87 MG [5] = assay: Cell cycle arrest in human U87 cells assessed as change in CDKN1A gene expression at cytotoxic IC50 measured after 48 hrs […] relative to control; format: functional, U-87MG ATCC
Summary of the method: (§3)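 U87 expression profiling. Cells incubated 48hrs at 37°C, 5% CO₂ with the IC₅₀ concentration, alongside a cisplatin and an untreated control, in triplicate. RNA was isolated by one common protocol and profiled. DEGs were called with DESeq2 (q < 0.05, fold change > 1.5) and expressed as fold change versus untreated.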

[6] = Inhibition of RTK/PI3K/AKT/mTOR signaling in human U87 cells assessed as up regulation of tribbles pseudokinase 2 gene expression at cytotoxic IC50 measured after 48 hrs relative to control; format: cell-based; details: U-87MG ATCC
[7] = Inhibition of RTK/PI3K/AKT/mTOR signaling in human U87 cells assessed as down regulation of ATP6V0D1 gene expression at cytotoxic IC50 measured after 48 hrs relative to control; format: cell-based; details: U-87MG ATCC; summary of the method: as §2
[8] = Inhibition of RTK/PI3K/AKT/mTOR signaling in human U87 cells assessed as up regulation of KLF7 gene expression at cytotoxic IC50 measured after 48 hrs relative to control; format: cell-based; details: U-87MG ATCC; summary of the method: as §1
[9] = Inhibition of RTK/PI3K/AKT/mTOR signaling in human U87 cells assessed as up regulation of lecithin retinol acyltransferase (phosphatidylcholine-retinol O-acyltransferase) gene expression at cytotoxic IC50 measured after 48 hrs relative to control; format: cell-based; details: U-87MG ATCC
[10] = Inhibition of RTK/PI3K/AKT/mTOR signaling in human U87 cells assessed as down regulation of ZNF106 gene expression at cytotoxic IC50 measured after 48 hrs relative to control; format: cell-based; details: U-87MG ATCC; summary of the method: as §1
[11] = Inhibition of RTK/PI3K/AKT/mTOR signaling in human U87 cells assessed as down regulation of DHX30 gene expression at cytotoxic IC50 measured after 48 hrs relative to control; format: cell-based; details: U-87MG ATCC; summary of the method: as §2
[12] = Inhibition of RTK/PI3K/AKT/mTOR signaling in human U87 cells assessed as up regulation of ral guanine nucleotide dissociation stimulator gene expression at cytotoxic IC50 measured after 48 hrs relative to control; format: cell-based; details: U-87MG ATCC
[13] = Inhibition of RTK/PI3K/AKT/mTOR signaling in human U87 cells assessed as down regulation of NXF1 gene expression at cytotoxic IC50 measured after 48 hrs relative to control; format: cell-based; details: U-87MG ATCC; summary of the method: as §1
[14] = Inhibition of RTK/PI3K/AKT/mTOR signaling in human U87 cells assessed as down regulation of HELLS gene expression at cytotoxic IC50 measured after 48 hrs relative to control; format: cell-based; details: U-87MG ATCC; summary of the method: as §2
[15] = Inhibition of RTK/PI3K/AKT/mTOR signaling in human U87 cells assessed as up regulation of regulator of chromosome condensation 2 gene expression at cytotoxic IC50 measured after 48 hrs relative to control; format: cell-based; details: U-87MG ATCC
[16] = Inhibition of RTK/PI3K/AKT/mTOR signaling in human U87 cells assessed as up regulation of RPS14 gene expression at cytotoxic IC50 measured after 48 hrs relative to control; format: cell-based; details: U-87MG ATCC
Summary of the method: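 U87 cells were exposed for 48 hrs at 37°C under 5% CO₂, with cisplatin and untreated controls, all in triplicate. RNA was isolated by the same protocol for every sample and expression profiled from mapped reads. Differential expression against untreated cells was called in DESeq2 (q-value < 0.05, fold change > 1.5).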

U-87 MG [17] = assay: Induction of apoptosis in human U87 cells assessed as change in JUN gene expression at cytotoxic IC50 measured after 48 hrs […] relative to control; format: functional, U-87MG ATCC; summary of the method: as §2
[18] = Inhibition of RTK/PI3K/AKT/mTOR signaling in human U87 cells assessed as up regulation of MRG domain binding protein gene expression at cytotoxic IC50 measured after 48 hrs relative to control; format: cell-based; details: U-87MG ATCC; summary of the method: as §1
[19] = Inhibition of RTK/PI3K/AKT/mTOR signaling in human U87 cells assessed as down regulation of KIF1BP gene expression at cytotoxic IC50 measured after 48 hrs relative to control; format: cell-based; details: U-87MG ATCC; summary of the method: as §2
U-87 MG [20] = assay: Cell cycle arrest in human U87 cells assessed as change in CDK4 gene expression at cytotoxic IC50 measured after 48 hrs […] relative to control; format: functional, U-87MG ATCC; summary of the method: as §3
[21] = Inhibition of RTK/PI3K/AKT/mTOR signaling in human U87 cells assessed as up regulation of neuron navigator 1 gene expression at cytotoxic IC50 measured after 48 hrs relative to control; format: cell-based
U-87 MG [22] = assay: Cytotoxicity against human U87 cells assessed as reduction in cell proliferation by phase contrast microscopic analysis; format: functional, cell-based; details: U-87MG ATCC
[23] = Inhibition of RTK/PI3K/AKT/mTOR signaling in human U87 cells assessed as up regulation of T-cell leukemia translocation altered gene expression at cytotoxic IC50 measured after 48 hrs relative to control; format: cell-based
[24] = Inhibition of RTK/PI3K/AKT/mTOR signaling in human U87 cells assessed as up regulation of single Ig and TIR domain containing gene expression at cytotoxic IC50 measured after 48 hrs relative to control; format: cell-based; details: U-87MG ATCC
[25] = Inhibition of RTK/PI3K/AKT/mTOR signaling in human U87 cells assessed as up regulation of solute carrier family 12 member 9 gene expression at cytotoxic IC50 measured after 48 hrs relative to control; format: cell-based; details: U-87MG ATCC
[26] = Inhibition of RTK/PI3K/AKT/mTOR signaling in human U87 cells assessed as up regulation of platelet derived growth factor C gene expression at cytotoxic IC50 measured after 48 hrs relative to control; format: cell-based
[27] = Inhibition of RTK/PI3K/AKT/mTOR signaling in human U87 cells assessed as up regulation of MYC gene expression at cytotoxic IC50 measured after 48 hrs relative to control; format: cell-based; details: U-87MG ATCC; summary of the method: as §1

CC(=O)C(=NNc1ccccc1C#N)C(C)=O
log2FC [1]: -1.47 | log2FC [2]: -0.519 | fold change (FC) (U-87 MG [3]): -1.929 | log2FC (U-87 MG [4]): -1.416 | fold change (FC) (U-87 MG [5]): 1.296 | log2FC [6]: 1.41 | log2FC [7]: -1.21 | log2FC [8]: 1.91 | log2FC [9]: 1.23 | log2FC [10]: -0.749 | log2FC [11]: -0.431 | log2FC [12]: 0.685 | log2FC [13]: -1.44 | log2FC [14]: -1.06 | log2FC [15]: 1.06 | log2FC [16]: 0.607 | log2FC (U-87 MG [17]): -3.064 | log2FC [18]: 0.97 | log2FC [19]: -0.96 | fold change (FC) (U-87 MG [20]): 1.499 | log2FC [21]: 0.879 | Activity (U-87 MG [22]): Active | log2FC [23]: 1.25 | log2FC [24]: 0.676 | log2FC [25]: 0.907 | log2FC [26]: 0.883 | log2FC [27]: 0.54
